The source made the active and inactive calls.
Columns and labels:
Mus musculus [1] = species: Mus musculus; assay: Antinociceptive response was determined in mice using hot plate flick method; format: functional
How it was run: (§1)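 Mice, 8 per dose, given analogues sc and placed on a 55.0 °C hot plate 5 min later. Two control latencies at least 10 min apart, normally 8–12 s. Endpoint is paw lick or jump. %MPE = [(test − control)/(40 − control)] × 100. ED50 with confidence limits, or percent effect at a single dose.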

Mus musculus [2] = species: Mus musculus; assay: Antinociceptive response was determined in mice using tail flick method; format: functional
How it was run: (§2)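 Mice; epibatidine analogues given i.t., tail-flick (D'Amour–Smith) latency read 5 min later. Baseline 2–4 s, 10 s cutoff. %MPE = [(test − control)/(10 − control)] × 100. Eight to twelve mice per dose, at least four doses for dose–response; ED50 with confidence limits, or percent effect at a single dose.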

[3] = molecular target: Neuronal acetylcholine receptor; alpha4/beta2 (Rattus norvegicus, UniProt P09483+P12390); assay: Inhibition of alpha beta[3H]epibatidine binding to Nicotinic acetylcholine receptor alpha4-beta2 of rat cerebral cortex; format: tissue-based
[4] = molecular target: Neuronal acetylcholine receptor subunit alpha-7 (Rattus norvegicus, UniProt Q05941); assay: Inhibition of [125I]-iodo-MLA binding to Nicotinic acetylcholine receptor alpha-7 of rat cerebral cortex; format: tissue-based
Mus musculus [5] = assay: Antinociceptive response was determined in mice at a dose of 10 mg/kg using hypothermia method; format: functional
How it was run: (§3)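 Rectal temperature in mice by thermistor probe inserted 24 mm, read just before and at several times after sc saline or analogue. ED50 with confidence limits, or change at a single dose.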

Mus musculus [6] = assay: Antinociceptive response was determined in mice at a dose 15 mg/kg using tail flick method; format: functional; how it was run: as §2
Mus musculus [7] = assay: Antinociceptive response was determined in mice at a dose of 10 mg/kg using hot plate flick method; format: functional; how it was run: as §1
Mus musculus [8] = assay: Percent effect on the body temperature was measured at a dose of 1 mg/kg; format: functional
Mus musculus [9] = species: Mus musculus; assay: Antinociceptive response was determined in mice using spontaneous activity method; format: functional
How it was run: (§4)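 Mice given 0.9% saline or analogue sc and put in individual photocell activity cages 5 min later. Beam interruptions counted over the next 10 min. ED50 with confidence limits, or percent effect at a single dose.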

Mus musculus [10] = assay: Antinociceptive response was determined in mice at a dose 10 mg/kg using tail flick method; format: functional; how it was run: as §2
Mus musculus [11] = assay: Percent effect on the body temperature was measured at a dose of 5 mg/kg; format: functional
Mus musculus [12] = assay: Antinociceptive response was determined in mice at a dose of 15 mg/kg using hot plate flick method; format: functional; how it was run: as §1
Mus musculus [13] = species: Mus musculus; assay: Antinociceptive response was determined in mice using hypothermia method; format: functional; how it was run: as §3
Mus musculus [14] = assay: Antinociceptive response was determined in mice at a dose of 1 mg/kg using hot plate flick method; format: functional
Mus musculus [15] = assay: Antinociceptive response was determined in mice at a dose of 10 mg/kg using spontaneous activity method; format: functional; how it was run: as §4
Mus musculus [16] = assay: Percent effect on the body temperature was measured at a dose of 10 mg/kg; format: functional

Chain of Neuronal acetylcholine receptor subunit alpha-7 (Q05941 whole entry): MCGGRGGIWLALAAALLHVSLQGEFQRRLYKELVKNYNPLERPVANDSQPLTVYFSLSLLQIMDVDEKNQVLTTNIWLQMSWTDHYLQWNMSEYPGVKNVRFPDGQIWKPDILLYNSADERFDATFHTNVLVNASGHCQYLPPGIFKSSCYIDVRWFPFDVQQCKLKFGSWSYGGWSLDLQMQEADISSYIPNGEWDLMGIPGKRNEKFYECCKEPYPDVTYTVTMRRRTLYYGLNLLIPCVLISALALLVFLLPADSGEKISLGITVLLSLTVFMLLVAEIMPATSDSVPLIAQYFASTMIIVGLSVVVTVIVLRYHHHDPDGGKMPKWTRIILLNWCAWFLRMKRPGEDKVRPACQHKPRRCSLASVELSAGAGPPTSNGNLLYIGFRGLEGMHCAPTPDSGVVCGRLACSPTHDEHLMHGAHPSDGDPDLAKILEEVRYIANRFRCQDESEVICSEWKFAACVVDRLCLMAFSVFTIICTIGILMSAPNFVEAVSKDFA
Chain of Neuronal acetylcholine receptor; alpha4/beta2 (P09483 whole entry): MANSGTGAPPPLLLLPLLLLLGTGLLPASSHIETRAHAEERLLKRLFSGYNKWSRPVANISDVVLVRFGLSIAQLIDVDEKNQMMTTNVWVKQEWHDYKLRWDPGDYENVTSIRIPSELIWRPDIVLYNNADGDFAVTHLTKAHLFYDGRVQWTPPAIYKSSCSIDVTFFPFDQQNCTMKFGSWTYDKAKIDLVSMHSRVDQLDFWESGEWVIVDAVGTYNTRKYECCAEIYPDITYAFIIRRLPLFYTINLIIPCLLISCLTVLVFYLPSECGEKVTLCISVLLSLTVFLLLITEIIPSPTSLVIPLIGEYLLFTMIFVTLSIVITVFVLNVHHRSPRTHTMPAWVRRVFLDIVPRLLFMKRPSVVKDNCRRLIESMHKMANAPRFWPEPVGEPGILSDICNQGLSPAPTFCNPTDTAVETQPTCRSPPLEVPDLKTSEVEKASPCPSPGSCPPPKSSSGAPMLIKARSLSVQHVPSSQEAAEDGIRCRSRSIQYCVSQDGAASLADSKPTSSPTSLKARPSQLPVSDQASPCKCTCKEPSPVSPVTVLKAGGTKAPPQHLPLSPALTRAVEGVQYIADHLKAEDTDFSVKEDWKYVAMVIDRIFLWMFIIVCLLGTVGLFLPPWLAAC
Chain of Neuronal acetylcholine receptor; alpha4/beta2 (P12390 whole entry): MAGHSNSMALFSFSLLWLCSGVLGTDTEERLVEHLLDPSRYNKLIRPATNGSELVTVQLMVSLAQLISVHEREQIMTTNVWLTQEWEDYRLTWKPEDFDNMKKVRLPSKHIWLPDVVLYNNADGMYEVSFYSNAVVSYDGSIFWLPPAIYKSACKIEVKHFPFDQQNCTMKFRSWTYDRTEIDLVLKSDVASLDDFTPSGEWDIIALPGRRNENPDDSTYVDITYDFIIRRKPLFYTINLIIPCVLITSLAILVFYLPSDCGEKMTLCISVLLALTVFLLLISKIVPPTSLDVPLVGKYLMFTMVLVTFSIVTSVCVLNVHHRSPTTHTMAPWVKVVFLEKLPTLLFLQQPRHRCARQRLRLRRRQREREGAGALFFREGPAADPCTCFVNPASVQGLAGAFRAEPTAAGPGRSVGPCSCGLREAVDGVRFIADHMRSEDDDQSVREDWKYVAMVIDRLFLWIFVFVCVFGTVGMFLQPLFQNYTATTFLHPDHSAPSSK

| Structure (SMILES) | AD50 (Mus musculus [1]) [mg/kg] | AD50 (Mus musculus [2]) [mg/kg] | Ki [3] [nM] | ED50 (Mus musculus [7]) [mg/kg] | ED50 (Mus musculus [9]) [mg/kg] | Response (Mus musculus [10]) [%] | Response (Mus musculus [5]) [%] | other results |
| --- | --- | --- | --- | --- | --- | --- | --- | --- |
| Fc1ncc(C2CC3CCC2N3)cc1-c1ccccc1 (stereo in doubt; (-)-5a) | 0.7 | 0.08 | 0.26 | 10 | – | – | – | Ki [4]: > 2000 nM; Response (Mus musculus [5]; 10 mg/kg): -0.8%; Response (Mus musculus [6]): 5% |
| O=[N+]([O-])c1ccc(-c2cc(C3CC4CCC3N4)cnc2F)cc1 (centres undefined) | 0.12 | 0.003 | – | – | 0.22 | 5 | – | Body temperature (Mus musculus [8]): 0% |
| O=[N+]([O-])c1cccc(-c2cc(C3CC4CCC3N4)cnc2F)c1 (centres undefined) | 0.13 | 0.0005 | 0.05 | 20 | 6.5 | 3 | 0 | Body temperature (Mus musculus [11]): 5% |
| Fc1ncc(C2CC3CCC2N3)cc1-c1ccccc1 (racemic) | 1.2 | 0.5 | – | – | 4.7 | – | – | Ki [4]: > 2000 nM; ED50 (Mus musculus [12]; Mus musculus, read-out: ED50): 4 mg/kg; Response (Mus musculus [5]; 10 mg/kg): -0.5%; Response (Mus musculus [6]): 3% |
| Clc1ccc([C@H]2C[C@@H]3CC[C@H]2N3)cn1 [(-)-EPIBATIDINE] | – | – | – | – | – | – | – | ED50 (Mus musculus [1]): 0.004 mg/kg; ED50 (Mus musculus [2]): 0.004 mg/kg; ED50 (Mus musculus [13]): 0.001 mg/kg |
| Fc1ncc(C2CC3CCC2N3)cc1-c1ccccc1 (single isomer, unassigned; (+)) | 2.4 | 1 | – | – | – | – | – | Ki [4]: > 2000 nM; ED50 (Mus musculus [12]; dose 15 mg/kg): 8 mg/kg; Response (Mus musculus [5]; 10 mg/kg): -0.4%; Response (Mus musculus [6]): 7% |
| Fc1ccc(-c2cc(C3CC4CCC3N4)cnc2F)cc1 (centres undefined) | 0.23 | 0.0005 | 0.02 | 15 | 2 | 2 | 10 | Body temperature (Mus musculus [8]): inactive |
| Fc1cccc(-c2cc(C3CC4CCC3N4)cnc2F)c1 (centres undefined) | – | 0.005 | – | – | 0.36 | – | – | ED50 (Mus musculus [1]): 3.3 mg/kg; Body temperature (Mus musculus [8]): 0%; ED50 (Mus musculus [2]): 3.5 mg/kg; ED50 (Mus musculus [13]): 1.8 mg/kg; AD50 (Mus musculus [14]): 20 mg/kg |
| Fc1ncc(C2CC3CCC2N3)cc1-c1cccc(Cl)c1 (centres undefined) | 0.45 | 0.01 | 0.07 | 14 | – | 3 | 0 | Response (Mus musculus [15]): 15%; Body temperature (Mus musculus [16]): 0% |
| CN1CCC[C@H]1c1cccnc1 [NICOTINE] | – | – | – | – | 0.5 | – | – | ED50 (Mus musculus [1]): 0.65 mg/kg; ED50 (Mus musculus [2]): 1.3 mg/kg; ED50 (Mus musculus [13]): 1 mg/kg |
| Fc1ccc(C2CC3CCC2N3)cn1 (centres undefined) | – | – | 0.02 | – | – | – | – | – |
| COc1cccc(-c2cc(C3CC4CCC3N4)cnc2F)c1 (centres undefined) | 2 | 0.008 | 0.12 | 8 | 6 | 0 | 0 | Body temperature (Mus musculus [16]): 0% |
| COc1ccc(-c2cc(C3CC4CCC3N4)cnc2F)cc1 (centres undefined) | 0.52 | 0.05 | 0.06 | 16 | 3.6 | 2 | 0 | Body temperature (Mus musculus [8]): 10% |
| Nc1ccc(-c2cc(C3CC4CCC3N4)cnc2F)cc1 (centres undefined) | 1.8 | 0.005 | 0.09 | 10 | 6 | 2 | 0 | Body temperature (Mus musculus [11]): 0% |
| Fc1ncc(C2CC3CCC2N3)cc1-c1ccc(Cl)cc1 (centres undefined) | 0.26 | 0.0003 | 0.04 | 7 | – | 2 | 0 | Response (Mus musculus [15]): 50%; Body temperature (Mus musculus [16]): 0% |
| Nc1cccc(-c2cc(C3CC4CCC3N4)cnc2F)c1 (centres undefined) | 0.82 | 0.009 | 0.16 | 4 | 8.5 | 1 | 0 | Body temperature (Mus musculus [11]): 5% |

Source: ChEMBL document CHEMBL1138739, “Synthesis, nicotinic acetylcholine receptor binding, and antinociceptive properties of 2'-fluoro-3'-(substituted phenyl)deschloroepibatidine analogues. Novel nicotinic antagonist” (J Med Chem, 2004)
